Source: ChEMBL document CHEMBL1156597, “Structure-activity relationship of kahalalide F synthetic analogues” (J Med Chem, 2008)

Key:
[1] = system: LoVo; experiment: Cytotoxicity against human doxorubicin resistant LoVo cells after 48 hrs by SRB assay; type: functional; settings: for CC50: read-out: LC50 (the source's name)
How it was run: (§1)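 Cells grown in RPMI 1640 with 10% FBS and penicillin/streptomycin at 37 °C and 5% CO₂, trypsinized, then seeded at 5 × 10³/well. After 18 h drug-free attachment, samples in DMSO/EtOH/PBS (0.5:0.5:99) were added for 48 h continuous exposure. Cells were fixed with cold TCA (1 h, 4 °C) and stained with SRB (10 min). Tris-solubilized stain read at 490 nm. Triplicate wells, mean ± SD; GI₅₀ derived.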

[2] = system: LoVo; experiment: Cytotoxicity against human LoVo cells after 48 hrs by SRB assay; type: functional; settings: for CC50: read-out: LC50 (the source's name)
[3] = system: K562; experiment: Cytotoxicity against human K562 cells after 48 hrs by SRB assay; type: functional; settings: K562, 48 h; for CC50: read-out: LC50 (the source's name); how it was run: as §1
[4] = system: HeLa; experiment: Cytotoxicity against human HeLa cells after 48 hrs by SRB assay; type: functional; settings: for CC50: read-out: LC50 (the source's name); how it was run: as §1
[5] = system: HT-29; experiment: Cytotoxicity against human HT29 cells after 48 hrs by SRB assay; type: functional, cell-based; settings: Homo sapiens, HT-29, 48 h; for CC50: read-out: LC50 (the source's name); how it was run: as §1
[6] = system: A549; experiment: Cytotoxicity against human A549 cells after 48 hrs by SRB assay; type: functional, cell-based; settings: Homo sapiens, A549, 48 h; how it was run: as §1
[7] = Cytotoxicity against human IGROV cells after 48 hrs by SRB assay; type: functional; settings: for CC50: read-out: LC50 (the source's name); how it was run: as §1
[8] = system: SK-MEL-28; experiment: Cytotoxicity against human SK-MEL-28 cells after 48 hrs by SRB assay; type: functional, cell-based; settings: Homo sapiens, SK-MEL-28, 48 h; for CC50: read-out: LC50 (the source's name); how it was run: as §1
[9] = system: DU-145; experiment: Cytotoxicity against human DU145 cells after 48 hrs by SRB assay; type: functional, cell-based; settings: Homo sapiens, DU-145, 48 h; for CC50: read-out: LC50 (the source's name); how it was run: as §1
[10] = system: SK-BR-3; experiment: Cytotoxicity against human SKBR3 cells after 48 hrs by SRB assay; type: functional; settings: SK-BR-3, 48 h; for CC50: read-out: LC50 (the source's name); how it was run: as §1
[11] = system: PANC-1; experiment: Cytotoxicity against human PANC1 cells after 48 hrs by SRB assay; type: functional; settings: PANC-1, 48 h; for CC50: read-out: LC50 (the source's name); how it was run: as §1
[12] = Cytotoxicity against human HeLa-APL cells after 48 hrs by SRB assay; type: functional; how it was run: as §1
[13] = Cytotoxicity against human IGROV-ET cells after 48 hrs by SRB assay; type: functional; settings: for CC50: read-out: LC50 (the source's name); how it was run: as §1

SMILES	GI50 [1]	TGI [1]	CC50 [1]	GI50 [2]	TGI [2]	CC50 [2]	CC50 [3]	GI50 [4]	TGI [4]	CC50 [4]	GI50 [5]	TGI [5]	CC50 [5]	LC50 [6]	GI50 ([6]; read-out: GI50)	CC50 [7]	GI50 ([8]; read-out: GI50)	CC50 [8]	GI50 ([9]; read-out: GI50)	CC50 [9]	further results
C/C=C1\NC(=O)[C@H](Cc2ccc(Cl)cc2)NC(=O)[C@@H](C(C)C)NC(=O)[C@@H]([C@H](C)CC)NC(=O)[C@H](NC(=O)[C@H](NC(=O)[C@H](CCCN)NC(=O)[C@H]2CCCN2C(=O)[C@H](NC(=O)[C@@H](NC(=O)[C@@H](NC(=O)[C@H](NC(=O)CCCC(C)C)C(C)C)[C@@H](C)O)C(C)C)C(C)C)[C@H](C)CC)[C@H](C)OC(=O)[C@H](C(C)C)NC1=O	0.0571 µM	0.0449 µM	0.34 µM	0.0216 µM	0.055 µM	0.0838 µM	1.69 µM	0.193 µM	0.184 µM	0.362 µM	0.0365 µM	0.0735 µM	0.143 µM	0.934 µM	0.227 µM	0.112 µM	0.214 µM	0.931 µM	0.112 µM	0.388 µM	GI50 [3]: 0.696 µM; TGI [3]: 1.09 µM; GI50 [6]: 0.473 µM; GI50 [7]: 0.0629 µM; GI50 ([7]; read-out: GI50): 0.0463 µM; GI50 [8]: 0.393 µM; GI50 [9]: 0.189 µM; GI50 [10]: 0.0386 µM; GI50 ([10]; read-out: GI50): 0.0397 µM; CC50 [10]: 0.206 µM; GI50 [11]: 1.14 µM; TGI [11]: 1.7 µM; CC50 [11]: 1.7 µM; GI50 [12]: 0.215 µM; LC50 (concentration giving 50% net cell kill) [12]: 0.286 µM; TGI [12]: 0.186 µM; GI50 [13]: 0.122 µM; GI50 ([13]; read-out: GI50): 0.0862 µM; CC50 [13]: 0.175 µM
C/C=C1\NC(=O)[C@H](Cc2cccs2)NC(=O)[C@@H](C(C)C)NC(=O)[C@@H]([C@H](C)CC)NC(=O)[C@H](NC(=O)[C@H](NC(=O)[C@H](CCCN)NC(=O)[C@H]2CCCN2C(=O)[C@H](NC(=O)[C@@H](NC(=O)[C@@H](NC(=O)[C@H](NC(=O)CC[C@@H](C)CC)C(C)C)[C@@H](C)O)C(C)C)C(C)C)[C@H](C)CC)[C@H](C)OC(=O)[C@H](C(C)C)NC1=O	0.39 µM	0.391 µM	0.393 µM	0.751 µM	1.19 µM	1.93 µM	2.69 µM	1.59 µM	1.29 µM	1.07 µM	1.29 µM	1.02 µM	0.657 µM	1.21 µM	1.76 µM	0.676 µM	1.58 µM	1.29 µM	1.38 µM	1.07 µM	GI50 [3]: 4.92 µM; TGI [3]: 4.29 µM; TGI [6]: 1.45 µM; TGI [8]: 1.43 µM; TGI [9]: 1.21 µM; CC50 [10]: 0.11 µM; CC50 [11]: 2.01 µM; GI50 [12]: 1.77 µM; LC50 (concentration giving 50% net cell kill) [12]: 1.13 µM; TGI [12]: 1.42 µM; GI50 [13]: 0.855 µM; GI50 ([13]; read-out: GI50): 1.71 µM; CC50 [13]: 0.505 µM
C/C=C1\NC(=O)[C@H](Cc2ccc(-c3ccccc3)cc2)NC(=O)[C@@H](C(C)C)NC(=O)[C@@H]([C@H](C)CC)NC(=O)[C@H](NC(=O)[C@H](NC(=O)[C@H](CCCN)NC(=O)[C@H]2CCCN2C(=O)[C@H](NC(=O)[C@@H](NC(=O)[C@@H](NC(=O)[C@H](NC(=O)CCCC(C)C)C(C)C)[C@@H](C)O)C(C)C)C(C)C)[C@H](C)CC)[C@H](C)OC(=O)[C@H](C(C)C)NC1=O	0.177 µM	0.239 µM	0.284 µM	0.184 µM	0.268 µM	0.317 µM	1.42 µM	0.22 µM	0.372 µM	0.812 µM	0.214 µM	0.187 µM	0.516 µM	0.947 µM	0.0521 µM	0.564 µM	0.19 µM	0.644 µM	0.166 µM	0.129 µM	TGI [6]: 0.0566 µM; GI50 [7]: 0.159 µM; GI50 ([7]; read-out: GI50): 0.253 µM; GI50 [8]: 0.214 µM; GI50 [9]: 0.146 µM; TGI [10]: 0.183 µM; GI50 ([10]; read-out: GI50): 0.0689 µM; CC50 [10]: 0.968 µM; GI50 [11]: 1.24 µM; TGI [11]: 1.33 µM; CC50 [11]: 1.4 µM; GI50 [12]: 0.482 µM; LC50 (concentration giving 50% net cell kill) [12]: 1.12 µM; TGI [12]: 0.762 µM; GI50 [13]: 0.23 µM; GI50 ([13]; read-out: GI50): 0.134 µM; CC50 [13]: 0.536 µM
